Measured values published in ChEMBL document CHEMBL1136810, “Design and synthesis of plasmepsin I and plasmepsin II inhibitors with activity in Plasmodium falciparum-infected cultured human erythrocytes” (J Med Chem, 2003).

Columns and labels:
[1] = target: Plasmepsin I (Plasmodium falciparum, UniProt P39898); test: Binding affinity for Plasmodium falciparum plasmepsin-1.
Method in brief: (§1)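 Fluorogenic protease assay in 100 mM sodium acetate pH 4.5 with 10% glycerol and 0.01% Tween 20. Pro-Plm II at 3 nM had its pro-sequence removed by 40 min preincubation at room temperature. Plm I was matched to similar activity. Pro-cathepsin D at 50 ng/mL was activated 20 min at 37 °C. Inhibitors in DMSO (1% final) were added before 3 μM DABCYL/EDANS peptide substrate. Fluorescence rise was read over 10 min. IC50 came from a competitive-isotherm fit and was converted to Ki using Km.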

[2] = target: Plasmepsin II (Plasmodium falciparum, UniProt P46925); test: Binding affinity for Plasmodium falciparum plasmepsin-2.; method in brief: as §1
Sequence of Plasmepsin II (P46925 whole entry): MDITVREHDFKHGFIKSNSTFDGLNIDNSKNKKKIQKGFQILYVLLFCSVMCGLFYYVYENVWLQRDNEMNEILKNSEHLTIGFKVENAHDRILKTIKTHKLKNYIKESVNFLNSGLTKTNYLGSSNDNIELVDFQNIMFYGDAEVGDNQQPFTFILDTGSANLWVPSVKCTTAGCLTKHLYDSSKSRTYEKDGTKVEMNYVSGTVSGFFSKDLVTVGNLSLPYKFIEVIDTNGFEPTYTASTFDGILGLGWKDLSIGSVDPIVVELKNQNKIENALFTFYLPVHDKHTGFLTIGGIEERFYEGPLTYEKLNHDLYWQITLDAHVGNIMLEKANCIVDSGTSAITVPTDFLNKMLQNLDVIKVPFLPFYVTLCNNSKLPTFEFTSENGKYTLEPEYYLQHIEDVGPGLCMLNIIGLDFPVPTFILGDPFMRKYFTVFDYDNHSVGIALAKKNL

[3] = target: Cathepsin D (Homo sapiens, UniProt P07339); test: In vitro binding affinity for human cathepsin D.; method in brief: as §1
Sequence of Cathepsin D (P07339 65-162 limits assumed): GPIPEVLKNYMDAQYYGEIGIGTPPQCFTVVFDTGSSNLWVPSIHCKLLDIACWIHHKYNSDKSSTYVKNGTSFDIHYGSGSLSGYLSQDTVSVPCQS
Sequence of Cathepsin D (P07339 169-412 limits assumed): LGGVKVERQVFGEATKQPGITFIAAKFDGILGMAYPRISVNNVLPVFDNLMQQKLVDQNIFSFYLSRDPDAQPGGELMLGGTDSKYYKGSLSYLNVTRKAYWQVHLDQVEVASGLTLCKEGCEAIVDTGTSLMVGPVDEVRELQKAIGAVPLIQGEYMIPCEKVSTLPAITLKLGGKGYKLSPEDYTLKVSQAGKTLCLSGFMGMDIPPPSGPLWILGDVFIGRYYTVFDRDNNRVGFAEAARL

[4] = tested on: Plasmodium falciparum; test: Percent inhibition of Plasmodium falciparum in red blood cells at 5 uM; format: functional
[5] = tested on: Plasmodium falciparum; test: Effective dose against Plasmodium falciparum in red blood cells; format: functional; settings: read-out: ED50 (the source's name)
[6] = tested on: Caco-2; test: Permeability in Caco-2 cells was determined; format: functional, cell-based; settings: Homo sapiens
[7] = tested on: Plasmodium falciparum; test: Percent inhibition against Plasmodium falciparum infected red blood cells at 5 uM; format: functional
[8] = tested on: Plasmodium falciparum; test: Percent inhibition of Plasmodium falciparum in erythrocytes at 5 uM; format: functional

Sequence of Plasmepsin I (P39898 whole entry): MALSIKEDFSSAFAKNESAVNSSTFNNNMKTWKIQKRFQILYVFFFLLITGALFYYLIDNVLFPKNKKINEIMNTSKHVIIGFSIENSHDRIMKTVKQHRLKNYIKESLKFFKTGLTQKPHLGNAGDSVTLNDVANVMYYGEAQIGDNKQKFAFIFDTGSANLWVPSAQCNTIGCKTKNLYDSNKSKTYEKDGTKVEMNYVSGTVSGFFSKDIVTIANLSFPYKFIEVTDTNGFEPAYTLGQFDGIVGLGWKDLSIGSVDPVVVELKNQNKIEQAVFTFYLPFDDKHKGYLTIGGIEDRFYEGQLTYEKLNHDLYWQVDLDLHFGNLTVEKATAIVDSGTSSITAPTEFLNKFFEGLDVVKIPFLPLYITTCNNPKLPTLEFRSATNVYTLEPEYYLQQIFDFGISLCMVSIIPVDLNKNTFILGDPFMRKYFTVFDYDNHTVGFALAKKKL

SMILES	Ki [1]	Ki [2]	Ki [3]	further results
COc1ccccc1-c1ccc(C[C@H](NC[C@H](O)[C@H](Cc2ccccc2)NC(=O)[C@@H](NC(=O)c2ccccn2)C(C)C)C(N)=O)cc1	437 nM	379 nM	–	–
CC(C)[C@H](NC(=O)c1ccccn1)C(=O)N[C@@H](Cc1ccccc1)[C@@H](O)CN1C(=O)NC(=O)[C@@H]1Cc1ccc(-c2ccccc2)cc1	2050 nM	928 nM	> 2000 nM	–
CC(C)[C@H](NC(=O)c1ccccn1)C(=O)N[C@@H](Cc1ccccc1)[C@@H](O)CN1C(=O)NC(=O)[C@@H]1Cc1ccc(Br)cc1	> 2000 nM	1900 nM	> 2000 nM	–
CC(C)[C@H](NC(=O)c1ccccn1)C(=O)N[C@@H](Cc1ccccc1)[C@@H](O)CN[C@@H](Cc1cccc(-c2cccc(N)c2)c1)C(N)=O	530 nM	129 nM	> 2000 nM	inhibition at 5 µM [4]: 69%
Cc1ccc(-c2ccc(C[C@H](NC[C@H](O)[C@H](Cc3ccccc3)NC(=O)[C@@H](NC(=O)c3ccccn3)C(C)C)C(N)=O)cc2)cc1	115 nM	121 nM	–	EC50 [5]: 1600 nM
CC(C)[C@H](NC(=O)c1ccccn1)C(=O)N[C@@H](Cc1ccccc1)[C@@H](O)CN[C@@H](Cc1cccc(OS(=O)(=O)C(F)(F)F)c1)C(N)=O	469 nM	> 2000 nM	1700 nM	–
CC(C)[C@H](NC(=O)c1ccccn1)C(=O)N[C@@H](Cc1ccccc1)[C@@H](O)CN[C@@H](Cc1ccc(-c2ccccc2)cc1)C(N)=O	68 nM	117 nM	> 2000 nM	Papp [6]: 10.3 ×10⁻⁶ cm/s
COc1ccccc1-c1cccc(C[C@H](NC[C@H](O)[C@H](Cc2ccccc2)NC(=O)[C@@H](NC(=O)c2ccccn2)C(C)C)C(N)=O)c1	1300 nM	1430 nM	> 2000 nM	–
CC(C)[C@H](NC(=O)c1ccccn1)C(=O)N[C@@H](Cc1ccccc1)[C@@H](O)CN[C@H](Cc1ccccc1)C(N)=O	–	–	> 2000 nM	–
CC(C)[C@H](NC(=O)c1ccccn1)C(=O)N[C@@H](Cc1ccccc1)[C@@H](O)CN[C@@H](Cc1ccc(Br)cc1)C(N)=O	98 nM	540 nM	> 2000 nM	inhibition at 5 µM [7]: 35%
CC(C)[C@H](NC(=O)c1ccccn1)C(=O)N[C@@H](Cc1ccccc1)[C@@H](O)CN[C@@H](Cc1ccc(-c2cccc(N)c2)cc1)C(N)=O	63 nM	150 nM	–	inhibition at 5 µM [8]: 77%
CC(C)C[C@H](NC[C@H](O)[C@H](Cc1ccccc1)NC(=O)c1ccccn1)C(N)=O	> 2000 nM	> 2000 nM	> 2000 nM	–
CC(C)[C@H](NC(=O)c1ccccn1)C(=O)N[C@@H](Cc1ccccc1)[C@@H](O)CN[C@@H](C)C(N)=O	> 2000 nM	> 2000 nM	> 2000 nM	–
CC(C)C[C@H](NC(=O)[C@H](C)NC(=O)C[C@H](O)[C@H](Cc1ccccc1)NC(=O)[C@@H](NC(=O)c1ccccn1)C(C)C)C(N)=O	–	0.56 nM	–	–
CC(C)[C@H](NC(=O)c1ccccn1)C(=O)N[C@@H](Cc1ccccc1)[C@@H](O)CN[C@@H](Cc1cccc(-c2ccccc2)c1)C(N)=O	1000 nM	579 nM	1600 nM	–
Cc1ccc(-c2cccc(C[C@H](NC[C@H](O)[C@H](Cc3ccccc3)NC(=O)[C@@H](NC(=O)c3ccccn3)C(C)C)C(N)=O)c2)cc1	1100 nM	930 nM	1900 nM	–
CC(C)C[C@H](NC[C@H](O)[C@H](Cc1ccccc1)NC(=O)[C@@H](NC(=O)c1ccccn1)C(C)C)C(N)=O	–	–	> 2800 nM	–
CC(C)[C@H](NC(=O)c1ccccn1)C(=O)N[C@@H](Cc1ccccc1)[C@@H](O)CN[C@@H](Cc1ccccc1)C(N)=O	–	–	> 2800 nM	–
CC(C)[C@H](NC(=O)c1ccccn1)C(=O)N[C@@H](Cc1ccccc1)[C@@H](O)CN[C@H](C(N)=O)c1ccccc1	> 2000 nM	> 2000 nM	> 2000 nM	–
CCCCNC(=O)C[C@H](O)[C@H](CC(C)C)NC(=O)[C@@H](NC(=O)Cc1ccc2ccccc2c1)C(C)CC (stereo partly drawn)	–	50 nM	320 nM	–
